According to ChEMBL document CHEMBL1139865 (J Med Chem, 2007):
Activity calls are given as the source filed them. The rule behind the calls is not given here.

Legend:
in vitro [1] = settings: rat
in vitro [2] = settings: human
[3] = Clearance in dog at 1 mg/kg, iv and 3 mg/kg, po; assay type: ADME, organism-based, Canis lupus familiaris; settings: in vivo
Procedure, shortened: (§1)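 Dog PK study using the HCl salt, dosed at 1 mg/kg iv or 3 mg/kg orally. Plasma drug levels were followed, and plasma DPP-4 activity was tracked alongside them.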

[4] = Volume of distribution at steady state in dog at 1 mg/kg, iv and 3 mg/kg, po; assay type: ADME, organism-based, Canis lupus familiaris; settings: in vivo, read-out: Vdss
Procedure, shortened: as §1

[5] = AUC in dog at 3 mg/kg, po; assay type: ADME, organism-based, Canis lupus familiaris; parameters: dose 3 mg/kg, route oral; settings: plasma
Procedure, shortened: as §1

[6] = Half life in dog at 1 mg/kg, iv; assay type: ADME, organism-based, Canis lupus familiaris; parameters: dose 1 mg/kg, route intravenous; settings: in vivo
Procedure, shortened: as §1

[7] = Half life in dog at 3 mg/kg, po; assay type: ADME, organism-based, Canis lupus familiaris; parameters: dose 3 mg/kg, route oral; settings: in vivo
Procedure, shortened: as §1

[8] = Bioavailability in dog at 1 mg/kg, iv and 3 mg/kg, po; assay type: ADME, organism-based, Canis lupus familiaris; settings: in vivo
Procedure, shortened: as §1

[9] = AUC in rat at 10 mg/kg, po; assay type: ADME, organism-based; parameters: dose 10 mg/kg, route oral; settings: plasma
Procedure, shortened: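 Rat pharmacokinetics with the test article given as the TFA salt: 1 mg/kg iv and 10 mg/kg oral. Oral AUC comes from plasma concentrations after oral dosing. Half-lives, clearance, Vdss and oral bioavailability are derived from the same iv/oral pair.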

[10] = Volume of distribution at steady state in rat at 1 mg/kg, iv and 10 mg/kg, po; assay type: ADME, organism-based; settings: in vivo, read-out: Vdss
Procedure, shortened: (§2)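 Rat PK study using the TFA salt. A single iv dose (1 mg/kg) and a separate oral dose (10 mg/kg) were given. Half-life was derived for each route, and CL and Vdss for the iv route. F (%) was calculated from the oral and iv exposure.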

[11] = Clearance in rat at 1 mg/kg, iv and 10 mg/kg, po; assay type: ADME, organism-based; settings: in vivo
Procedure, shortened: as §2

[12] = Half life in rat at 1 mg/kg, iv; assay type: ADME, organism-based; parameters: dose 1 mg/kg, route intravenous; settings: in vivo
Procedure, shortened: as §2

[13] = Half life in rat at 10 mg/kg, po; assay type: ADME, organism-based; parameters: dose 10 mg/kg, route oral; settings: in vivo
Procedure, shortened: as §2

[14] = Volume of distribution at steady state in monkey at 1.1 mg/kg, iv and 10 mg/kg, po; assay type: ADME, organism-based, Macaca mulatta; settings: rhesus monkey, in vivo, read-out: Vdss
Procedure, shortened: (§3)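 Monkey PK study using the benzoate salt, dosed at 1.1 mg/kg iv or 10 mg/kg orally. Plasma drug concentrations and plasma DPP-4 inhibition were measured. Parameters derived were iv and oral half-lives, oral AUC, CL, Vdss and F (%).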

[15] = AUC in monkey at 10 mg/kg, po; assay type: ADME, organism-based, Macaca mulatta; parameters: dose 10 mg/kg, route oral; settings: rhesus monkey, plasma
Procedure, shortened: as §3

[16] = Clearance in monkey at 1.1 mg/kg, iv and 10 mg/kg, po; assay type: ADME, organism-based, Macaca mulatta; settings: rhesus monkey, in vivo
Procedure, shortened: as §3

[17] = Half life in monkey at 1.1 mg/kg, iv; assay type: ADME, organism-based, Macaca mulatta; parameters: dose 1.1 mg/kg, route intravenous; settings: rhesus monkey, in vivo
Procedure, shortened: as §3

[18] = Half life in monkey at 10 mg/kg, po; assay type: ADME, organism-based, Macaca mulatta; parameters: dose 10 mg/kg, route oral; settings: rhesus monkey, in vivo
Procedure, shortened: as §3

[19] = Bioavailability in monkey at 1.1 mg/kg, iv and 10 mg/kg, po; assay type: ADME, organism-based, Macaca mulatta; settings: rhesus monkey, in vivo
Procedure, shortened: as §3

Rattus norvegicus [20] = species on record: Rattus norvegicus; test: Improvement in glucose tolerance in Wistar fatty rat; assay type: functional, organism-based
Procedure, shortened: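 Glucose tolerance test in female Wistar fatty rats given the benzoate salt, with doses normalized to free base. Read-outs after an oral glucose load were plasma glucose, the baseline (0 min)-adjusted glucose AUC0–60min, and plasma immunoreactive insulin, including the level at 10 min. Data are mean and SD (n = 6), compared with control by one-tailed Williams'/Shirley-Williams' tests.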

Rattus norvegicus [21] = species on record: Rattus norvegicus; test: Increase in plasma insulin level in Wistar fatty rat; assay type: functional, organism-based
Procedure, shortened: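 Female Wistar fatty rats given a benzoate salt, with doses expressed as free base, then an oral glucose load. Plasma immunoreactive insulin read 10 min after the glucose load. Mean and SD, n = 6. Compared with control by one-tailed Williams' or Shirley-Williams' test, p ≤ 0.025.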

Mus musculus = species on record: Mus musculus; test: Reduction in glucose excursion in mouse after oral glucose tolerance test; assay type: functional, organism-based

COc1cc2c(=O)n(Cc3ccccc3C#N)c(N3CCC[C@@H](N)C3)nc2cc1F
half-life at 1 µM (in vitro [1]; liver microsomes): 0.583 h
half-life at 1 µM (in vitro [2]; liver microsomes): 2.27 h

Cl.Cn1c(=O)cc(N2CCC[C@@H](N)C2)n(Cc2ccccc2C#N)c1=O
clearance [3]: 23 mL/min/kg
Vd [4]: 3.51 L/kg
AUC [5]: 1610 ng·h/mL
half-life [6]: 2.93 h
half-life [7]: 3.04 h
bioavailability [8]: 68%

COc1ccc2nc(N3CCC[C@@H](N)C3)n(Cc3ccccc3C#N)c(=O)c2c1
half-life at 1 µM (in vitro [1]; liver microsomes): 0.167 h
half-life at 1 µM (in vitro [2]; liver microsomes): 1.37 h

N#Cc1ccccc1Cn1c(N2CCC[C@@H](N)C2)nc2ccc(F)cc2c1=O.O=C(O)C(F)(F)F
AUC [9]: 7560 ng·h/mL
Vd [10]: 2.87 L/kg
clearance [11]: 20.6 mL/min/kg
half-life [12]: 2.6 h
half-life [13]: 2.43 h

Cn1c(=O)cc(N2CCC[C@@H](N)C2)n(Cc2ccccc2C#N)c1=O.O=C(O)c1ccccc1 [ALOGLIPTIN BENZOATE]
Vd [14]: 2.6 L/kg
AUC [15]: 16600 ng·h/mL
clearance [16]: 8.81 mL/min/kg
half-life [17]: 5.74 h
half-life [18]: 5.66 h
bioavailability [19]: 87%

N#Cc1ccccc1Cn1c(N2CCC[C@@H](N)C2)nc2ccc(F)cc2c1=O [listing 1 of 2 here]
half-life at 1 µM (in vitro [1]; liver microsomes): 0.517 h
half-life at 1 µM (in vitro [2]; liver microsomes): > 3.33 h

COc1cc2nc(N3CCC[C@@H](N)C3)n(Cc3ccccc3C#N)c(=O)c2cc1OC
half-life at 1 µM (in vitro [1]; liver microsomes): 1.78 h
half-life at 1 µM (in vitro [2]; liver microsomes): 2.43 h

N#Cc1ccccc1Cn1c(N2CCC[C@@H](N)C2)nc2c(Cl)cc(Cl)cc2c1=O
half-life at 1 µM (in vitro [1]; microsomes): 0.283 h
half-life at 1 µM (in vitro [2]; microsomes): 1.07 h

Cn1c(=O)cc(N2CCC[C@@H](N)C2)n(Cc2ccccc2C#N)c1=O
Activity (Rattus norvegicus [20]): Dose-dependent effect
Activity (Rattus norvegicus [21]): Active

N#Cc1ccccc1Cn1c(N2CCC[C@@H](N)C2)nc2ccccc2c1=O
half-life at 1 µM (in vitro [1]; microsomes): 0.0417 h
half-life at 1 µM (in vitro [2]; microsomes): > 3.33 h

N#Cc1ccccc1Cn1c(N2CCC[C@@H](N)C2)nc2ccc(Cl)cc2c1=O
half-life at 1 µM (in vitro [1]; liver microsomes): 0.667 h
half-life at 1 µM (in vitro [2]; liver microsomes): > 3.33 h

N#Cc1ccccc1Cn1c(N2CCC[C@@H](N)C2)nc2cccc(F)c2c1=O
half-life at 1 µM (in vitro [1]; microsomes): 0.03 h
half-life at 1 µM (in vitro [2]; microsomes): 2.08 h

N#Cc1ccccc1Cn1c(N2CCCC(N)C2)nc2c(Cl)cccc2c1=O (configuration not stated)
half-life at 1 µM (in vitro [1]; liver microsomes): 0.0617 h
half-life at 1 µM (in vitro [2]; liver microsomes): 1.33 h

N#Cc1ccccc1Cn1c(N2CCC[C@@H](N)C2)nc2cc(N3CCOCC3)c(F)cc2c1=O
half-life at 1 µM (in vitro [1]; liver microsomes): 0.102 h
half-life at 1 µM (in vitro [2]; liver microsomes): 0.55 h

N#Cc1ccccc1Cn1c(N2CCC[C@@H](N)C2)nc2ccc(F)cc2c1=O [listing 2 of 2 here]
Activity (Mus musculus): Active

N#Cc1ccccc1Cn1c(N2CCC[C@@H](N)C2)nc2ccc(Br)cc2c1=O
half-life at 1 µM (in vitro [1]; liver microsomes): 0.567 h
half-life at 1 µM (in vitro [2]; liver microsomes): 1.88 h
